Assay outcomes deposited in PubChem BioAssay by several laboratories.
An excerpt weighted towards active compounds, which were near 2.1% of everything screened.
Yeast life ext: yeast lifespan extension. AID 775. S. cerevisiae growth with nicotinamide, OD615; deaD strain in restrictive glucose medium. inhibition of the nicotinamide effect, % at 10 µM. 0.68% of 130,000 active;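 active means inhibition above a set limit, placed 3 SD over the median of all compounds, cut at about 26% in these data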
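Test system – modified budding yeast, DeaD strain · Compound – single dose 10 µM compound, 0.25% DMSO · Times – culture preincubation 4 h, compound exposure 48 h, both 30 °C · Detection – optical density (absorbance) at 615 nm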
MRP resist rev: compounds reversing MRP-mediated drug resistance | 0.04% of 85,000 active | H69AR cells + 2 uM doxorubicin, CellTiter-Glo, 72 h | differential viability (reversal), % at 10 µM;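 active means viability drop by adding the cancer drug above about 55%, with treated viability meeting a 40% cutoff, limit read from the data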;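 further: larger differential means the compound sensitizes cells more to doxorubicin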
Phagocytosis inh: blocks phagocytosis by macrophages; J774A.1 macrophage IgG-bead phagocytosis, imaging; inhibition, % at 5 µM; 0.07% of 110,000 active;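 active means inhibition above the mean of the plate negative controls plus 5 SD, cut at about 13% in these data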;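 further: phagocytic index as fraction of beads internalized from green versus red external bead signal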
SDO1 yeast rescue: restores growth of sdo1-depleted yeast; S. cerevisiae sdo1-depleted JHY4D growth rescue, OD600 30 h; stronger effect = higher value; pdr5 snq2 efflux-pump mutant strain; z-score at 10 µM; 0.21% of 140,000 active; AID 817;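 active means z-score above 3 at both the 24 hr and the 30 hr optical density reads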
MRP1 act: MRP-1 activation. H69AR cells + doxorubicin, viability rescue, CellTiter-Glo. viability increase, % at 10 µM. 0.61% of 140,000 active;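 active means viability gain under doxorubicin at or above a set limit, the compound median plus 3 SD, cut at about 4.7% in these data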;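 further: MRP-1 overexpressing cells given doxorubicin 25 µM after compound pretreatment; 18-22 h compound pretreatment then 72 h with doxorubicin before readout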
BB579 growth dn: chemicals that inhibit yeast BB579 growth in restrictive medium (lifespan-shortening candidates); S. cerevisiae BB579 growth, OD615, 48 h; 0.51% of 140,000 active; AID 804; inhibition, % at 10 µM;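 active means inhibition above a set limit, 3 SD over the mean compound inhibition, cut at about 44% in these data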
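System: Saccharomyces cerevisiae DeaD strain BB579, replicative lifespan model yeast. Buffer or medium: restrictive glucose-based CSMM-D medium. Doses: one dose, 10 µM compound with 0.25% DMSO. Timing: 4 h preincubation and 48 h exposure at 30 °C. Detection: turbidity as optical density at 615 nm. Benchmarks: amphotericin B 10 µg/mL, positive.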
Hits are given with their value; – = inactive; · = not tested or not shown; [ ] = remark or other dose.

SMILES	Yeast life ext	MRP resist rev	Phagocytosis inh	SDO1 yeast rescue	MRP1 act	BB579 growth dn
COc1ccc2c(c1)C(C)CC(C)(C)N2C(=O)NC1CCCCC1 (configuration not stated)	27	·	–	–	–	–
COC(=O)COc1ccc(S(=O)(=O)N2CCN(c3ccccc3F)CC2)cc1C	–	–	–	–	–	–
N#CCSc1n[nH]c2nc3c(c(=O)n12)C1(CCCC1)Cc1ccccc1-3	–	–	–	–	5.0	–
COc1ccc(S(=O)(=O)NNC(=O)c2csc(-n3nc(C)cc3C(F)(F)F)n2)cc1OC	–	–	–	–	–	–
COc1ccc(NC(=O)CN(C)C(=O)c2ccc(C)s2)cc1	–	–	·	–	–	–
COc1ccc(CNC(=O)COc2ccc(S(=O)(=O)NC(C)C)cc2)cc1	–	–	–	–	–	–
Cn1c2ccccc2c(=O)c2c(=O)n(C3CCCCCC3)c(C3CCCCC3)nc21	26	·	–	–	–	–
C=C(C)Cn1c(CCn2c3ccccc3c3ccccc32)n[nH]c1=S	–	·	–	–	–	–
CCNC(=O)NC(=O)C(C)On1nnc2ccc(S(=O)(=O)N(CC)CC)cc21 (configuration not stated)	28	·	–	–	–	–
C/C(=N\NC(=O)c1ccc(CSc2cccc3cccnc23)cc1)C1CCCCC1	–	·	–	–	–	71
CCC(C)n1c(=O)c(C(=O)Nc2ccccc2S(N)(=O)=O)c(O)c2ccccc21 (configuration not stated)	–	–	–	–	–	–
O=C(N/N=C/c1cccc(F)c1)c1cc(-c2ccco2)nc2ccccc12	–	·	–	–	–	–
COc1ccc(N(C(=O)Cn2nnc3ccccc32)C2(C(=O)NC3CCCC3)CCCCC2)cc1	–	·	·	–	–	–
CCOc1ccc2nc(SCC(=O)NC3CCCc4ccccc43)sc2c1 (configuration not stated)	–	·	69.7[artifact]	–	–	–
Cc1sc2nc(CSCC(=O)N(C)c3ccccc3)[nH]c(=O)c2c1C	–	·	–	–	–	–
Clc1ccc2nc(C3CCN(Cc4ccccc4)CC3)[nH]c2c1	–	·	·	–	–	–
COc1ccc(C(CNC(=O)c2cccc(Br)c2)N2CCCC2)cc1 (configuration not stated)	123	·	–	–	–	–
CN1CCN(CC(=O)N2CCn3c4c(c5cc(C6CCCCC6)ccc53)CCCC42)CC1 (configuration not stated)	–	–	–	–	–	100
Cc1ccc2c(c1)c1c3n2CCN(C(=O)CN2CCN(C)CC2)C3CCC1 (configuration not stated)	–	–	–	–	–	–
CCCCOC(=O)Nc1nnc(CCOCC)s1	–	–	–	–	–	–
CC(SC1=NCCS1)C(=O)Nc1nnc(-c2ccc(Br)cc2)s1 (configuration not stated)	–	–	–	–	5.8	–
O=C(NCc1ccc(Cl)cc1)c1ccccc1CCc1ccccc1	41	·	–	–	–	–
c1ccc(-c2cc(N3CCOCC3)nc3ccccc23)cc1	94	–	–	–	–	–
CCOC(=O)/C(=N\Nc1cccc(C(F)(F)F)c1)N(CCOC)CCOC	–	·	–	–	–	54
O=C1CCC(C(=O)OCC(=O)C23CC4CC(CC(C4)C2)C3)N1 (configuration not stated)	–	–	–	–	–	–
SMILES	Yeast life ext	MRP resist rev	Phagocytosis inh	SDO1 yeast rescue	MRP1 act	BB579 growth dn
C=C(Cl)COc1ccc2c(CCCC)cc(=O)oc2c1	–	–	–	–	6.2	–
Cc1cc2cc(CN(Cc3cccs3)S(=O)(=O)c3ccc4c(c3)OCCO4)c(=O)[nH]c2cc1C	–	·	–	–	–	–
Cc1nc(=O)c(-c2ccccc2)c(C)n1CCCO	–	·	–	–	–	–
Oc1c(CN2CCc3ccccc3C2)cc(Cl)c2cccnc12	–	–	–	–	–	99
Cn1c(=O)c2c(nc(N3CCCCCC3)n2Cc2cccc3ccccc23)n(C)c1=O	–	64	–	–	–	–
Cc1cccc(N(CC(=O)NC2CCCC2)C(=O)c2cc3cc4cccc(C)c4nc3s2)c1C	–	·	·	–	–	–
Cc1ccc(N/C(C(Cl)=C(Cl)Cl)=C(/Cl)[N+](=O)[O-])c(C)c1	48.2	·	–	–	–	–
COc1cc(C)c(-c2cc(C(=O)O)c(C)o2)cc1C(C)C	–	–	–	–	–	–
CCOC(=O)C(C)(C)Sc1nc2c(cnn2-c2ccc(Cl)cc2)c(=O)[nH]1	–	–	163[fluoresces]	–	–	–
CCCCn1nnc(NC(=S)NC(=O)c2cccs2)n1	–	·	–	–	8.8	–
